This is a sample that favours compounds with a hit; in the whole collection about 1.8% have one here.
NR1D1 modulator: modulators of human Rev-erb alpha DNA binding; P20393; Rev-erbα–FITC-DNA binding, fluorescence polarization, 90 min; activity, % at 10 µM; hit rate 0.79% among 370,000; AID 1259318;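 active = activity above about 14%, limit read from the data; passing the limit was not always enough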
NR2E3 ag-1: agonists of human nuclear receptor NR2E3; hit rate 0.12% among 320,000; GST-NR2E3/biotin-RetCOR TR-FRET, 1536-well; inhibition of corepressor binding, % at 4.78 µM;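 active = percent inhibition above the cutoff of mean plus 3 SD of all tested compounds, set per screening campaign, cut at about 20% in these data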
Target sequence (Q9Y5X4 whole entry, looked up): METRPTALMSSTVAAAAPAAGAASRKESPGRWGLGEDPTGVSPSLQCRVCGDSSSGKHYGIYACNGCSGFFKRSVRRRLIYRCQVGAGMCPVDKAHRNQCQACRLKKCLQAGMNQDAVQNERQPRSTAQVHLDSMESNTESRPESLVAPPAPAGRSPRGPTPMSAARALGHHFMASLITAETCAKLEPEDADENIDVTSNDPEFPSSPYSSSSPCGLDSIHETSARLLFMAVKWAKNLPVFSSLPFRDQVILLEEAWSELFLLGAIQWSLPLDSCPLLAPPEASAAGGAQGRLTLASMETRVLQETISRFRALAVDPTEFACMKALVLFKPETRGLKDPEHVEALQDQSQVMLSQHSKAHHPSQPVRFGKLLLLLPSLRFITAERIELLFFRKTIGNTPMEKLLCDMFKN
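Assay system: NR2E3–RetCOR corepressor complex. Quantity: 1.35 nM GST-NR2E3. Buffer or medium: pH 7.5 Tris-based buffer. Reagent: biotinylated RetCOR corepressor at 7 nM final. Schedule: 5 h at 4 °C. Detection: TR-FRET, emission read at 617 and 671 nm. Replicates: one well per compound, singlicate testing.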
NR2E3 ag-2: human photoreceptor-specific nuclear receptor agonism; hit rate 0.35% among 360,000; Q9Y5X4; inhibition of corepressor binding, % at 3.98 µM; CHO-S Gal4-NCOR/VP16-NR2E3 two-hybrid, luciferase;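 active = inhibition above the mean of all tested compounds plus 3 SD, cut at about 70% in these data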;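 note: higher means lower luciferase signal from less NR2E3 corepressor binding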
GalR3 antagonist: human GalR3 antagonism | O60755 | HEK293 GalR3-CNG cAMP membrane potential fluorescence; galR3 body fused to GalR1 C-terminus | inhibition, % at 3 µM | hit rate 0.44% among 360,000;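 active = inhibition above the screen-wide average plus 3 SD, cut at about 13% in these data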;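 note: forskolin and galanin both at EC90 stimulate the cells; cAMP rise reported by CNG channel membrane potential dye signal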
Target sequence (O60755 1-299 limits assumed): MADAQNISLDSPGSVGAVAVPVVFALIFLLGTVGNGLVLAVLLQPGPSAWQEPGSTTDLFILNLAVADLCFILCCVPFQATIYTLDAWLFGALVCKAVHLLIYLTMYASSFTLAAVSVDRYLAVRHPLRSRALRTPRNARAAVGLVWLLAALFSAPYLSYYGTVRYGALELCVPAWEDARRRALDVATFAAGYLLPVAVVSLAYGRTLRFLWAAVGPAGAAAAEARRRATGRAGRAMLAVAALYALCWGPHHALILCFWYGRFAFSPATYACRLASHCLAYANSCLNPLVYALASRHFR
PG9 Ab binder: small molecules binding HIV-1 gp120 antibody PG9. TR-FRET gp120-PG9 antibody binding. inhibition, % at 6.7 µM. hit rate 0.43% among 360,000. AID 624416; in the data active = inhibition above about 8.5%
NR2E3 ag conf: confirmation of human NR2E3 agonists | shares compounds with NR2E3 ag-2 | CHO-S mammalian two-hybrid NR2E3-NCOR, luciferase luminescence | inhibition, % at 3.98 µM | hit rate 51% among 2,300 | AID 624378;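 active = average inhibition above a cutoff equal to the mean inhibition of all tested compounds plus one SD, cut at about 70% in these data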
VP16 counter: counter-screen for NR2E3 agonists: GAL4-VP16 reporter inhibitors | hit rate 29% among 2,300 | CHO-S GAL4-VP16 luciferase reporter, luminescence | inhibition, % at 3.98 µM | shares compounds with NR2E3 ag-2;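 active = mean inhibition above a cutoff equal to the average over all tested compounds plus one standard deviation, cut at about 70% in these data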;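 note: luciferase from a UAS reporter driven by GAL4-VP16 transactivation; higher means less reporter light so more repression of VP16 activity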
Each line names hits and unclear results; the compound was inactive in the other large screens (follow-up assays come after a bar, where shown).

Cc1cc(=O)n2nc(N3CCCC(C(=O)NCc4ccc(F)cc4)C3)sc2n1 (centres undefined)	none
CC(=O)/C(=N/Nc1cccc(Cl)c1)N1CCOCC1	none | NR2E3 ag conf inactive | VP16 counter inactive
O=C(C1CC1)N1CCC(c2nc(-c3ccc(S(=O)(=O)NCC4CCCO4)cc3)no2)CC1 (centres undefined)	none | NR2E3 ag conf inactive | VP16 counter inactive
CCOc1ccc(-c2nc(CSCC(=O)NCc3ccco3)c(C)o2)cc1	NR2E3 ag-2 100.0 | NR2E3 ag conf 93.1 | VP16 counter 94.5
CCOC(=O)C1=NOC(C(=O)Nc2cc(C)cc(C)c2)(C(=O)C2CC2)C1 (centres undefined)	none (no result: NR2E3 ag-1, NR2E3 ag-2, GalR3 antagonist, PG9 Ab binder)
CCCCOCCCNC(=O)C[C@H]1C[C@@]2(C(=O)OC)C(=C[C@H](COCc3ccccc3)O[C@@H]2C)N(Cc2ccco2)C1=O	none (no result: NR2E3 ag-1, NR2E3 ag-2, GalR3 antagonist, PG9 Ab binder)
O=c1cc(N2CCN(c3cccc(Cl)c3)CC2)[nH]c(=O)n1C1CCCCC1	none | NR2E3 ag conf 93 | VP16 counter inactive
COc1ccccc1CNc1nc(NCc2ccccc2SC)c2sccc2n1	NR2E3 ag-2 80.1 (no result: NR2E3 ag-1) | NR2E3 ag conf 85.2 | VP16 counter inactive
Cc1ccc2ccc3cccnc3c2n1	none | NR2E3 ag conf inactive | VP16 counter inactive
CN1C(=O)[C@@](O)(c2cccn2C)c2cc(Cl)ccc21	none (no result: NR2E3 ag-1, NR2E3 ag-2, GalR3 antagonist, PG9 Ab binder)
Cc1cc(NC(=O)CSc2ncnc3c2cnn3-c2ccccc2)no1	none
CN(C)c1cccc(/C=C2\CC3(OC(=O)c4cccc(F)c4)CCCN2C3)c1 (centres undefined)	none (no result: NR2E3 ag-1, NR2E3 ag-2, GalR3 antagonist, PG9 Ab binder)
FC(F)(F)c1ccc(Cl)c(CN2CCN(c3ncc(Cc4ccccc4)cn3)CC2)c1	none (no result: NR2E3 ag-1, NR2E3 ag-2)
CC(=O)OCC(=O)[C@@]12OC3(CCCC3)O[C@@H]1CC1C3CCC4=CC(=O)C=C[C@]4(C)[C@@]3(F)[C@@H](O)C[C@@]12C (some centres undefined)	none (no result: NR2E3 ag-1, NR2E3 ag-2, GalR3 antagonist, PG9 Ab binder)
CC(=O)N[C@@H]1C[C@@H]2O[C@@H](CO)CC[C@@H]2O[C@@H]1CCc1ccc(C#CC2(O)CCCC2)cc1	none (no result: NR2E3 ag-1, NR2E3 ag-2, GalR3 antagonist, PG9 Ab binder)
COC(=O)[C@@]12CCCCC3=C1N(CCC3)C(=O)[C@H]2CC(=O)N1CCCCC1	none (no result: NR2E3 ag-1, NR2E3 ag-2, GalR3 antagonist, PG9 Ab binder)
O=C(Nc1ccc2c(c1)OCO2)OC1CCC12CCC(c1ccccc1)CC2 (centres undefined)	none (no result: NR2E3 ag-1, NR2E3 ag-2, GalR3 antagonist, PG9 Ab binder)
CC1=NN(C(N)=S)C(=O)C1N=Nc1c(C)cc(C)cc1C (centres undefined)	NR2E3 ag-2 73 | NR2E3 ag conf inactive | VP16 counter inactive
COc1ccc(NS(=O)(=O)c2ccc3c(c2)NC(=O)CCS3)cc1Cl	none | NR2E3 ag conf inactive | VP16 counter inactive
Cc1cc(=O)[nH]c(-c2ccccc2)n1	none
Cc1cccc(C)c1OCC(=O)OCC(=O)c1ccc2c(c1)NC(=O)CO2	none
Cc1sc(NC(=O)/C=C/c2ccc3c(c2)OCO3)nc1-c1ccccc1	none | NR2E3 ag conf 85.0 | VP16 counter inactive
Cc1cc(C)n2c(Nc3c(C)cccc3C)c(-c3ccccn3)nc2n1	none (no result: NR2E3 ag-1)
CCOC(=O)N1CCC(NC(=O)CSCc2nc(-c3ccc(OCC)cc3)oc2C)CC1	none | NR2E3 ag conf inactive | VP16 counter inactive
COc1cc(C[C@H](C)[C@H](C)Cc2ccc3c(c2)OCO3)ccc1O	none (no result: NR1D1 modulator, GalR3 antagonist, PG9 Ab binder)
Cn1cccc1/C=N\NC(=O)Cc1ccc(Br)c2ccccc12	none | NR2E3 ag conf inactive | VP16 counter inactive
O=C(Nc1cccc(C(F)(F)F)c1)C1CCN(S(=O)(=O)c2ccc(N3CCCC3=O)cc2)CC1	NR2E3 ag-2 84.7 | NR2E3 ag conf 90.3 | VP16 counter inactive
Cc1ccc(OCCCCn2cnc3ccccc32)c(C)c1	NR2E3 ag-2 72 | NR2E3 ag conf 89 | VP16 counter inactive
CN(CCc1ccccc1)C(=O)c1cc2ccccn2n1	none (no result: NR2E3 ag-1, NR2E3 ag-2, GalR3 antagonist, PG9 Ab binder)
Cc1csc2c(N3CCN(C(=S)Nc4ccc(F)cc4F)CC3)ncnc12	NR2E3 ag-2 90 | NR2E3 ag conf 97 | VP16 counter 88
O=C(Sc1cccc2cccnc12)c1ccccc1Br	NR2E3 ag-2 100.2 | NR2E3 ag conf inactive | VP16 counter inactive
Cc1ccccc1-c1nnn(Cc2cccc(S(=O)(=O)N3CCOCC3)c2)n1	none | NR2E3 ag conf inactive | VP16 counter inactive
O=C(CSc1nnc(-c2ccccc2)n1Cc1ccco1)Nc1ccc(Oc2ccccc2)cc1	none (no result: NR2E3 ag-1, NR2E3 ag-2, GalR3 antagonist, PG9 Ab binder)
Cc1ccc(N2CCN(/N=C\c3cccnc3)CC2)cc1	none (no result: NR2E3 ag-1, NR2E3 ag-2, GalR3 antagonist, PG9 Ab binder)
C=CCn1c(COc2ccccc2)nnc1SCC(=O)Nc1ccc(Oc2ccccc2)cc1	none (no result: NR2E3 ag-1, NR2E3 ag-2, GalR3 antagonist, PG9 Ab binder)
CCc1cccc(NS(=O)(=O)c2ccc3c(c2)NC(=O)C(C)S3)c1 (centres undefined)	none | NR2E3 ag conf inactive | VP16 counter inactive
O=C(Nc1ccc2c(c1)Cc1ccccc1-2)NC1CCCCN(Cc2ccc(Cl)cc2)C1=O (centres undefined)	none (no result: NR2E3 ag-1, NR2E3 ag-2, GalR3 antagonist, PG9 Ab binder)
COc1cccc(NC(=O)Nc2ccc(Cc3ccncc3)cc2)c1	none | NR2E3 ag conf inactive | VP16 counter inactive
O=C(OCC12CC3CC(CC(C3)C1)C2)c1ccc(NCc2cc(O)ccc2O)cc1	NR2E3 ag-2 74 (no result: NR2E3 ag-1) | NR2E3 ag conf inactive | VP16 counter inactive
Cc1ccc(NS(=O)(=O)c2ccc(-n3cccn3)cc2)c(Br)c1	none (no result: NR2E3 ag-1) | NR2E3 ag conf inactive | VP16 counter inactive
COc1ccc(NC(=O)c2sc(=O)n(Cc3cccc(C(F)(F)F)c3)c2C)cc1OC	none (no result: NR2E3 ag-1) | NR2E3 ag conf 73.2 | VP16 counter inactive
CCCCCCCCCn1c2c(c(=N)c3c1CCC3)CCCC2	NR2E3 ag-2 95 (no result: NR1D1 modulator, NR2E3 ag-1, GalR3 antagonist, PG9 Ab binder) | NR2E3 ag conf 98 | VP16 counter 96
COc1ccc(-c2cc3c(=O)n(CC(=O)NCCCN4CCN(Cc5ccccc5)CC4)ncn3n2)cc1	none | NR2E3 ag conf inactive | VP16 counter inactive
CCCc1ccc(-c2ccc(/C=C/C(=O)O)cc2)nc1	NR2E3 ag-2 75 | NR2E3 ag conf 85 | VP16 counter inactive
O=C(CSc1nnc(-c2cccnc2)n1C1CCCCC1)NC1CCCCCC1	none (no result: NR2E3 ag-1, NR2E3 ag-2, GalR3 antagonist, PG9 Ab binder)
CC1C/C(=N\NC(=S)NCc2ccccc2)CC(C)(C)C1 (centres undefined)	none | NR2E3 ag conf inactive | VP16 counter inactive
O=C(CSc1nnnn1-c1ccc(O)cc1)Nc1ccc(N2CCOCC2)c(Cl)c1	NR2E3 ag-2 97.5 | NR2E3 ag conf 98.0 | VP16 counter inactive
COc1cccc(NC(=O)Nc2nc3ncccn3c2-c2ccc(C(F)(F)F)cc2)c1	none (no result: NR2E3 ag-1, NR2E3 ag-2, GalR3 antagonist, PG9 Ab binder)
Cn1cccc1/C=N/NC(=O)Cc1ccccc1	none
C[C@H](O)[C@@H]1CN2CCc3c([nH]c4cccc(-c5ccccc5)c34)[C@@H]2C[C@@H]1N(C)CC1CCCCC1	none (no result: NR2E3 ag-1, NR2E3 ag-2, GalR3 antagonist, PG9 Ab binder)
Cc1ccc(OCCOC(=O)c2cc(S(=O)(=O)N3CCCCC3)ccc2N2CCOCC2)cc1	none | NR2E3 ag conf 71.5 | VP16 counter inactive
Cc1ccccc1CN[C@@H]1CC[C@@]23CCCN2C(=O)CCC[C@H]3C1	none (no result: NR2E3 ag-1, NR2E3 ag-2, GalR3 antagonist, PG9 Ab binder)

Screens: PubChem, several laboratories
